From ChEMBL document CHEMBL4229446, “Development of Novel Monoamine Oxidase-B (MAO-B) Inhibitors with Reduced Blood-Brain Barrier Permeability for the Potential Management of Noncentral Nervous System (CNS) Diseases” (J Med Chem, 2018)

Legend:
[1] = Tmax in C57BL/6 mouse plasma at 24.5 mg/kg, po administered as single dose measured 24 hrs by UPLC-MS/MS analysis; format: ADME, organism-based
How it was run: (§1)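 Plasma extracted by protein precipitation/phospholipid removal and measured by UPLC-MS/MS (MRM). Parameters by noncompartmental analysis, omitting values outside quantification limits or undetected.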

[2] = Tmax in C57BL/6 mouse brain at 24.5 mg/kg, sc administered as single dose measured 24 hrs by UPLC-MS/MS analysis; format: ADME, organism-based
How it was run: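 Brain portion homogenised in 50 mM ammonium formate with beads, acidified organic extraction, UPLC-MS/MS. ng/g read as ng/mL. Noncompartmental analysis; values above or below quantification limit, or undetected, excluded.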

[3] = Tmax in C57BL/6 mouse brain at 24.5 mg/kg, iv administered as single dose measured 24 hrs by UPLC-MS/MS analysis; format: ADME, organism-based
How it was run: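 Brains weighed, portion bead-homogenised in 50 mM ammonium formate, extracted in acidified organic solvent, quantified by UPLC-MS/MS. ng/g taken as ng/mL. Tmax from noncompartmental analysis.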

[4] = AUClast in C57BL/6 mouse plasma at 24.5 mg/kg, iv administered as single dose measured 24 hrs by UPLC-MS/MS analysis; format: ADME, organism-based; set-up: dose 24.5 mg/kg, time 0 - last, route intravenous
How it was run: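 21 animals dosed at 0 min, 3 sacrificed at each of 0, 5, 15, 30 min, 1, 4 and 24 h. Plasma was extracted by protein precipitation with phospholipid removal. Brain was weighed, bead-homogenised in 50 mM ammonium formate and extracted in acidified organic solvent. Quantified by UPLC-MS/MS (MRM). Brain ng/g taken as ng/mL. Parameters came from noncompartmental analysis. Kp = AUClast brain/plasma.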

[5] = AUClast in C57BL/6 mouse brain at 24.5 mg/kg, po administered as single dose measured 24 hrs by UPLC-MS/MS analysis; format: ADME, organism-based; set-up: dose 24.5 mg/kg, route oral, time 0 - last
How it was run: (§2)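 15 animals dosed, 3 sacrificed at each of 1, 2, 4, 6 and 24 h. Plasma and brain homogenate were extracted and quantified by UPLC-MS/MS. Parameters came from noncompartmental analysis. Values above or below the limit of quantification, or undetected, were omitted. Kp = AUClast brain/plasma.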

[6] = Cmax in C57BL/6 mouse brain at 24.5 mg/kg, sc administered as single dose measured 24 hrs by UPLC-MS/MS analysis; format: ADME, organism-based; set-up: dose 24.5 mg/kg, route subcutaneous; how it was run: as §2
[7] = Ratio of AUClast in brain to plasma in C57BL/6 mouse at 24.5 mg/kg, sc administered as single dose measured 24 hrs by UPLC-MS/MS analysis; format: ADME, organism-based; how it was run: as §2
[8] = Cmax in C57BL/6 mouse brain at 24.5 mg/kg, po administered as single dose measured 24 hrs by UPLC-MS/MS analysis; format: ADME, organism-based; set-up: dose 24.5 mg/kg, route oral; how it was run: as §2
[9] = Apparent half-life of the terminal disposition phase in C57BL/6 mouse plasma at 24.5 mg/kg, po administered as single dose measured 24 hrs by UPLC-MS/MS analysis; format: ADME, organism-based; details: read-out: t1/2 lambda z (converted); how it was run: as §2
[10] = AUClast in C57BL/6 mouse plasma at 24.5 mg/kg, po administered as single dose measured 24 hrs by UPLC-MS/MS analysis; format: ADME, organism-based; set-up: dose 24.5 mg/kg, route oral, time 0 - last; how it was run: as §2
[11] = Tmax in C57BL/6 mouse plasma at 24.5 mg/kg, iv administered as single dose measured 24 hrs by UPLC-MS/MS analysis; format: ADME, organism-based
How it was run: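 Plasma cleaned by protein precipitation with phospholipid removal, then UPLC-MS/MS in MRM mode. Tmax obtained by noncompartmental analysis.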

[12] = Apparent half-life of the terminal disposition phase in C57BL/6 mouse plasma at 24.5 mg/kg, sc administered as single dose measured 24 hrs by UPLC-MS/MS analysis; format: ADME, organism-based; details: read-out: t1/2 lambda z (converted); how it was run: as §2
[13] = AUClast in C57BL/6 mouse plasma at 24.5 mg/kg, sc administered as single dose measured 24 hrs by UPLC-MS/MS analysis; format: ADME, organism-based; set-up: dose 24.5 mg/kg, time 0 - last, route subcutaneous; how it was run: as §2
[14] = Cmax in C57BL/6 mouse plasma at 24.5 mg/kg, po administered as single dose measured 24 hrs by UPLC-MS/MS analysis; format: ADME, organism-based; set-up: dose 24.5 mg/kg, route oral; how it was run: as §2
[15] = Tmax in C57BL/6 mouse plasma at 24.5 mg/kg, sc administered as single dose measured 24 hrs by UPLC-MS/MS analysis; format: ADME, organism-based; how it was run: as §1
[16] = Cmax in C57BL/6 mouse plasma at 23.4 mg/kg, iv administered as single dose measured 24 hrs by UPLC-MS/MS analysis; format: ADME, organism-based; set-up: dose 23.4 mg/kg, route intravenous
How it was run: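 21 animals dosed at 0 min, 3 killed per time point (0, 5, 15, 30 min, 1, 4, 24 h). Plasma extracted by protein precipitation/phospholipid removal. Brain homogenized in 50 mM ammonium formate, then extracted in acidified organic solvent. Both quantified by UPLC-MS/MS (MRM), brain ng/g taken as ng/mL. Noncompartmental analysis. Kp = AUClast brain/plasma.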

[17] = Apparent half-life of the terminal disposition phase in C57BL/6 mouse plasma at 23.4 mg/kg, sc administered as single dose measured 24 hrs by UPLC-MS/MS analysis; format: ADME, organism-based; details: read-out: t1/2 lambda z (converted)
How it was run: (§3)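 15 animals dosed, 3 killed at each of 1, 2, 4, 6 and 24 h. Plasma and brain homogenate (ammonium formate, acidified organic extraction) assayed by UPLC-MS/MS, brain ng/g taken as ng/mL. Noncompartmental parameters exclude values above/below quantification limit or undetected. Kp = AUClast brain/plasma.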

[18] = Apparent half-life of the terminal disposition phase in C57BL/6 mouse plasma at 23.4 mg/kg, po administered as single dose measured 24 hrs by UPLC-MS/MS analysis; format: ADME, organism-based; details: read-out: t1/2 lambda z (converted); how it was run: as §3
[19] = Metabolic stability in mouse liver microsomes assessed as parent compound remaining at 1 uM after 60 mins by UPLC-MS/MS analysis; format: ADME, microsome; details: liver microsomes, read-out: Stability
How it was run: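 Compound at 1 μM with 0.5 mg/mL mouse or human liver microsomes in 100 mM potassium phosphate pH 7.4, 3.3 mM MgCl2, 1 mM NADPH, at 37 °C. Started with NADPH; minus-NADPH control run. Stopped at 0, 5, 15, 30, 45 and 60 min with acetonitrile/formic acid plus internal standard. Parent remaining by UPLC-MS/MS, in triplicate.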

[20] = Cmax in C57BL/6 mouse brain at 23.4 mg/kg, po administered as single dose measured 24 hrs by UPLC-MS/MS analysis; format: ADME, organism-based; set-up: dose 23.4 mg/kg, route oral; how it was run: as §3
[21] = AUClast in C57BL/6 mouse plasma at 23.4 mg/kg, po administered as single dose measured 24 hrs by UPLC-MS/MS analysis; format: ADME, organism-based; set-up: dose 23.4 mg/kg, time 0 - last, route oral; how it was run: as §3
[22] = Ratio of AUClast in brain to plasma in C57BL/6 mouse at 23.4 mg/kg, sc administered as single dose measured 24 hrs by UPLC-MS/MS analysis; format: ADME, organism-based; how it was run: as §3

In the case of `C[C@H](Cc1ccc(OCc2ccc(Br)c(Cl)c2)cc1)N(C)CC(=O)O`, the Tmax [1] is reported as 1 h, the Tmax [2] is reported as 6 h and the Tmax [3] is reported as 4 h. For the same molecule, the AUC(0-t) at 24 h [4] was 94800 ng·h/mL, the AUC(0-t) at 24 h [5] was 12600 ng·h/mL and the Cmax [6] was 806 ng/mL. For the same molecule, the Kp at 24 h [7] was 0.19, the Cmax [8] was 812 ng/mL and the half-life [9] was 3.59 h. The AUC(0-t) at 24 h [10] was 104000 ng·h/mL, the Tmax [11] was 5 min and the half-life [12] was 4.81 h. The AUC(0-t) at 24 h [13] was 66900 ng·h/mL, the Cmax [14] was 8530 ng/mL and the Tmax [15] was 2 h.
In the case of `CN(CC(=O)O)[C@H](CC#N)Cc1ccc(OCc2ccc(Cl)c(Cl)c2)cc1`, the Cmax [16] is reported as 52100 ng/mL, the half-life [17] is reported as 3.62 h and the half-life [18] is reported as 2.93 h. For the same molecule, the remaining at 1 h, 1 µM [19] was 39%, the Cmax [20] was 91.9 ng/mL and the AUC(0-t) at 24 h [21] was 73000 ng·h/mL. The Kp at 24 h [22] was 0.005.
